Screening data (PubChem)
SIRT5 block: inhibitors of human sirtuin-5 desuccinylase; Q9NXA8; 330,000 compounds, 1.1% hits; AID 652115; inhibition, % at 15 µM; Purified SirT5, succinyl-peptide AMC, trypsin-coupled fluorescence; in the data active means inhibition above about 15%; inconclusive means no clear call, values can overlap the other calls
Target sequence (Q9NXA8 whole entry, looked up): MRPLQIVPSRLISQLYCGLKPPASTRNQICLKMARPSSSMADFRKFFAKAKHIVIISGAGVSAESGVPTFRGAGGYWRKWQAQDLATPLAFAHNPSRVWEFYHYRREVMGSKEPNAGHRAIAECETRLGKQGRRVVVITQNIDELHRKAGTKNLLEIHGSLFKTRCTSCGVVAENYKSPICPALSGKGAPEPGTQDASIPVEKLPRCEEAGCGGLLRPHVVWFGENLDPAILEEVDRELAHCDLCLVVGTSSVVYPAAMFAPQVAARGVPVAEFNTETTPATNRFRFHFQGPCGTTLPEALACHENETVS
ARNT TACC3 PPI: disruptors of human ARNT/TACC3 interaction; Q9Y6A5; AlphaScreen His-ARNT PAS-B/GST-TACC3 binding, luminescence; TACC3 fragment carries E629A point mutation; inhibition, % at 9.99 µM; 390,000 compounds, 0.66% hits; AID 623870;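 active means mean inhibition of replicates at least 50% and at least half of replicates each reaching 50%; inconclusive means half or more replicates reach 50% but mean below 50%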
FGF22 binding: shifts melting point of recombinant human FGF22; Q9HCT0; recombinant FGF22 thermal shift, SYPRO orange fluorescence; percent of sucrose octasulfate shift, DMSO zero; activity (Tm shift, normalised), % at 9.99 µM; 340,000 compounds, 1.5% hits;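 active means mean Tm shift, scaled 0 neutral to 100 positive control, at about 1.3% or above, every replicate too, limit read from the data; inconclusive means no clear call, values can overlap the other calls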
Target sequence (Q9HCT0 whole entry, looked up): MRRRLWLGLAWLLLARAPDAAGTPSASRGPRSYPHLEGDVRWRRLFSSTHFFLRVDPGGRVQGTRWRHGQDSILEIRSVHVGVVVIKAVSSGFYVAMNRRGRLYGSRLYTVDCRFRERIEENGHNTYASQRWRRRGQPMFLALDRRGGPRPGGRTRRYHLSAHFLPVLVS
XiGFP reactiv: reactivates the inactive X chromosome in mouse fibroblasts | XiGFP mouse fibroblasts, % GFP-positive cells imaging, 3 d; cells co-treated with 5-aza-dC sensitizer; scaled so ellipticine positive control = 100% | activation, % at 7.58 µM | 360,000 compounds, 0.055% hits;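 active means mean normalized replicate activation at least 10% and every replicate at or above 10%; inconclusive means only one of the two criteria met; inactive means mean below 10% and not all replicates reach 10%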
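Assay system – SV40-immortalized XiGFP fibroblast cells, line 68-5-11 · Buffer or medium – DMEM supplemented with 5-aza-dC as sensitizing agent · Dosing – one concentration, pinned · Benchmarks – positive control ellipticine, 6 µM final · Times – 3 days compound exposure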
DENV2 CPE: inhibitors of DENV2 cytopathic effect; DENV2-infected cells, cytopathic effect rescue, plate reader; CPE inhibition, % at 9.99 µM; 350,000 compounds, 1.7% hits; in the data active means CPE inhibition above about 20%, passing the limit was not always enough; inconclusive means no clear call, values can overlap the other calls; tested in BHK-21 cells
FN deposition inh: fibronectin deposition inhibition; AH1F fibroblasts, Alexa488-fibronectin deposition fluorescence, overnight; inhibition, % at 12.6 µM; 350,000 compounds, 0.086% hits; AID 743247;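 active means mean inhibition across replicates of 30% or more, regardless of how many single replicates reach that level; inconclusive means mean under 30% yet at least half of replicates reach 30%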
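Assay system: AH1F fibroblasts assembling fluorescent fibronectin matrix; Amount: 10000 AH1F cells per well; Buffer or medium: DMEM, 2% serum; Probe or stimulus: Alexa488-fibronectin, 24 nM final in well; Doses: single compound dose, delivered by pin transfer; Incubation: 1 h adhesion, overnight exposure; Measured by: fluorescence 485/525 nm; Read-out: fibronectin deposition inhibition.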
ARNT Alpha ctr: counter-screen for ARNT/TACC3 inhibitors: AlphaScreen artifacts | shares compounds with ARNT TACC3 PPI | His-ARNT PASB-GST AlphaScreen artifact counter-screen, luminescence | AC50, µM (highest dose often 68 µM) | 1,200 compounds, 50% hits;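 active means every separate test run was called active for a drop in luminescence, with AC50 within twice the top valid dose, actives reach about 71 µM in these data; inconclusive means the separate test runs disagree in their calls; inactive means all runs inactive, including signal change in the wrong direction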
Numbers stand for hits; n = inactive; u = inconclusive; x = no result shown; ! = a repeat was not active. Compounds with a hit are over-represented: about 3.8% of the library has one in this group of screens.

SMILES	SIRT5 block	ARNT TACC3 PPI	FGF22 binding	XiGFP reactiv	DENV2 CPE	FN deposition inh	ARNT Alpha ctr
Oc1c(C(Nc2cccc(C(F)(F)F)c2)c2ccncc2)ccc2cccnc12 (configuration not stated)	n	53	n	n	n	n	4.1µM
C[C@@H]1CN([C@@H](C)CO)S(=O)(=O)c2ccc(-c3cncnc3)cc2O[C@H]1CN(C)C(=O)CN(C)C	n	n	n	n	n	n	x
C[C@@H]1CN([C@H](C)CO)C(=O)c2cc(NS(C)(=O)=O)ccc2O[C@H]1CN(C)Cc1ccc(-c2ccccc2)cc1	n	n	n	n	n	n	x
c1ccc(-c2nnc(-c3ccccn3)nc2NCC2CCOCC2)cc1	x	x	x	x	x	x	1.1µM
Oc1ccc(CN2CCc3ccccc3C2)c2cccnc12	x	67	x	x	x	x	3.7µM
CNC[C@@H]1Oc2ccc(NC(=O)NC(C)C)cc2CC(=O)N(C)C[C@@H]1C	x	x	x	n	x	n	x
O=C(Nc1cn2ccccc2n1)c1cc(-c2ccccc2)on1	x	x	x	x	x	x	n
Cc1noc(C)c1NC(=O)N(C)C[C@H]1Oc2ccc(NC(=O)Cc3cn(C)c4ccccc34)cc2C(=O)N([C@@H](C)CO)C[C@@H]1C	n	n	n	n	n	x	x
C[C@@H]1CCCCO[C@@H](CN(C)S(=O)(=O)c2cn(C)cn2)[C@@H](C)CN([C@H](C)CO)C(=O)c2cc(NC(=O)Nc3ccccc3)ccc2O1	n	n	n	n	n	n	x
Oc1ccc(CNC2Cc3ccccc3C2)c2cccnc12	x	x	x	x	x	x	2.4µM
CN1C(=O)c2cc(NC(=O)Cc3ccccc3)ccc2OC[C@H]2O[C@@H](CC(=O)NCc3ccc(Cl)cc3)CC[C@H]21	x	n	n	n	n	n	x
COc1ccc(OC)c(NC(=O)CN=[N+]=[N-])c1	n	x	n	x	n	x	x
C#CCOCCOCCOCCNc1nc(N2CCN(C(=O)[C@H](CCC(=O)O)n3cc([C@@H](N)CCCCN)nn3)CC2)nc(N2CCN(C(=O)[C@H](CCCCN)n3cc([C@@H](N)CC(N)=O)nn3)CC2)n1	x	51	n	n	n	n	n
O=C(NC1CCCC1)[C@H]1[C@H](CO)[C@H]2Cn3c(ccc(-c4ccccc4)c3=O)[C@@H]1N2CCc1ccccc1	n	n	n	n	n	x	x
CCOC(=O)c1cc(C#N)c(SCC(N)=O)[nH]c1=O	n	n	n	n	n	n	x
O=C(C[C@H]1C=C[C@@H](NC(=O)c2ccncc2)[C@H](CO)O1)NCCc1ccncc1	n	n	n	n	n	n	x
O=C(COC(=O)c1ccc([N+](=O)[O-])o1)NCc1ccccc1	x	19.8	n	n	n	n	n
Cc1noc(C)c1NC(=O)Nc1ccc2c(c1)C(=O)N(C)[C@@H]1CC[C@H](CC(=O)NCc3ccc(Cl)cc3)O[C@@H]1CO2	n	n	n	n	n	n	x
Cc1nnc(SCC(=O)Nc2nnc(-c3ccccc3)o2)s1	n	55.6	n	n	u	x	n
CCO/C=C1/C(=O)N(Cc2ccccc2)C(=O)c2ccccc21	25.9	25.4	n	n	n	n	n
COc1ccc(C(=O)Nc2nc(-c3ccccn3)cs2)cc1S(=O)(=O)N1CCOCC1	n	62	n	n	n	n	9.7µM
O=C(CN1C(=O)CCC1=O)Nc1nc(-c2ccccn2)cs1	x	59.2	n	n	n	n	34.5µM
Cc1cccc(S(=O)(=O)N[C@@H]2CC[C@@H](CCn3cc(-c4ccccn4)nn3)O[C@@H]2CO)c1	n	98	n	n	n	n	n
COc1ccc(NC(=O)Nc2ccc3c(c2)CC(=O)N([C@H](C)CO)C[C@H](C)[C@@H](CN(C)Cc2ccc(Oc4ccccc4)cc2)O3)cc1	23	55	n	n	n	x	19µM
O=C(CN1C(=O)CCC1=O)Nc1nc(-c2nc3ccccc3s2)cs1	n	n	n	n	n	n	x
SMILES	SIRT5 block	ARNT TACC3 PPI	FGF22 binding	XiGFP reactiv	DENV2 CPE	FN deposition inh	ARNT Alpha ctr
CCCC#Cc1cnc2c(c1)C(=O)N([C@@H](C)CO)C[C@H](C)[C@@H](CN(C)C(=O)Cc1ccccc1)O2	n	n	n	n	u	x	x
O=C(Nc1ccccc1F)N[C@H]1CC[C@@H](CCNC(=O)C2CCCC2)O[C@H]1CO	n	n	n	n	n	n	x
Cc1oc(C(=O)O)cc1COc1cccc2cccnc12	x	58.8	x	x	x	x	n
CCC(=O)N(C)C[C@H]1Oc2cc(-c3ccc(C#N)cc3)ccc2S(=O)(=O)N([C@@H](C)CO)C[C@@H]1C	n	n	n	n	n	n	x
O=C(C[C@@H]1CC[C@@H]2[C@H](COC[C@@H](O)CN2C(=O)c2cccnc2)O1)NCc1ccc(-c2ccccc2)cc1	n	n	n	n	n	n	x
C[C@H]1c2cccc(O)c2C(O)=C2C(=O)[C@]3(O)C(O)=C(C(N)=O)C(=O)[C@@H](N(C)C)C3[C@@H](O)C21 (some centres not stated)	n	36	n	n	u	n	n
O=C(NCCCn1ccnc1)C(F)(F)C(F)(F)C(=O)NCCCn1ccnc1	x	51	x	x	x	n	n
NC(=O)c1[nH]cnc1N	n	69!	n	n	u	n	n
Cc1noc(C)c1S(=O)(=O)Nc1ccc2c(c1)C(=O)N([C@@H](C)CO)C[C@H](C)[C@H](CN(C)C(=O)CCCN(C)C)OCCCC[C@@H](C)O2	x	n	n	n	n	x	x
C[C@@H]1CN([C@@H](C)CO)C(=O)Cc2cc(NC(=O)Nc3cccc4ccccc34)ccc2O[C@H]1CN(C)Cc1ccc(Oc2ccccc2)cc1	n	72	n	n	n	x	14µM
C[C@@H]1CCCCO[C@H](CN(C)C(=O)CCC(F)(F)F)[C@H](C)CN([C@@H](C)CO)C(=O)c2cc(NS(=O)(=O)c3cn(C)cn3)ccc2O1	n	n	n	n	n	x	x
O=C(N[C@H]1CC[C@@H](CCn2cc(-c3ccccn3)nn2)O[C@H]1CO)c1cccnc1	n	69.3	n	n	n	x	25.7µM
Cn1c(SCC(N)=O)nnc1-c1ccc(C(C)(C)C)cc1	x	n	n	n	n	n	x
C[C@H]1CCCCO[C@H](CN(C)S(=O)(=O)c2cccs2)[C@@H](C)CN([C@@H](C)CO)C(=O)c2cc(N(C)C)ccc2O1	n	n	n	n	n	x	x
O=C(N[C@H]1CC[C@@H](CCn2cc(-c3ccccn3)nn2)O[C@@H]1CO)c1cccnc1	n	83.2	n	n	n	x	52.5µM
C[C@@H]1CN([C@H](C)CO)C(=O)c2cc(C#CCN(C)C)cnc2O[C@H]1CN(C)C(=O)CN1CCOCC1	n	n	n	n	n	n	x
CSc1ccccc1C(=O)N1CCN(c2ccc(F)cc2)CC1	x	n	x	x	x	n	x
C#CCOCCOCCOCCNc1nc(N2CCN(C(=O)C([C@@H](C)O)n3cc([C@@H](N)CCCCN)nn3)CC2)nc(N2CCN(C(=O)C([C@@H](C)O)n3cc([C@@H](N)CCCCN)nn3)CC2)n1 (some centres not stated)	n	60	n	n	x	n	n
CN1CCN(C(=O)C[C@@H]2C=C[C@@H](NC(=O)c3ccc4c(c3)OCO4)[C@@H](CO)O2)CC1	n	n	n	n	n	n	x
